{"source": "paper PMC7323835", "about": "(American Journal of Clinical Oncology, 2020)", "key": {"rats": {"system": "rats", "test": "GLP 28-day toxicology study in rats", "assay_type": "in vivo, rat", "conditions": "highest dose tested in rats, 28-day GLP"}, "[1]": {"test": "Plasma pharmacokinetics of SLC-0111 after single and repeated dosing", "assay_type": "in vivo, human", "conditions": "for AUC(0-t) / Tmax: human, plasma, oral; for AUC(0-t): AUC(0-24), Day 1, mean; for Tmax: range of cohort means"}, "[2]": {"system": "patients with previously treated, advanced solid tumors", "test": "Phase 1 dose escalation study: safety and tolerability", "assay_type": "in vivo, human"}, "advanced solid tumors": {"system": "advanced solid tumors", "test": "Tumor response", "assay_type": "in vivo, human", "how_it_was_run": "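Patients with previously treated advanced solid tumours were enrolled in an open-label 3+3 escalation. The test compound was given as an oral liquid (100 mg/mL in lecithin/propylene glycol/PEG/TPGS vehicle) once daily, ≥2 h from meals, in 28-day cycles. CT/MRI was scored by RECIST v1.1 (CR/PR/SD/PD) every 8 weeks (±7 d) until progression, discontinuation or consent withdrawal. SD duration was counted in cycles.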"}}}
{"smiles": "NS(=O)(=O)c1ccc(NC(=O)Nc2ccc(F)cc2)cc1", "note": "[SLC-0111, 4-[(4-fluorophenyl)carbamoyl]amino-benzene sulfonamide]", "values": [{"measurement": "Severe toxic dose in 10% (STD10) of treated rodents", "setting": "rats", "result": 500, "unit": "mg/kg/day"}, {"measurement": "Day 28/Day 1 AUC(0-24) ratio", "setting": "[1]; 500 mg/d", "result": "2.01±0.879"}, {"measurement": "Day 28/Day 1 Cmax±SD ratio", "setting": "[1]; 500 mg/d", "result": "1.32±0.298"}, {"measurement": "Day 28/Day 1 AUC(0-24) ratio", "setting": "[1]; 1000 mg/d", "result": "1.47±1.42"}, {"measurement": "Day 28/Day 1 Cmax±SD ratio", "setting": "[1]; 1000 mg/d", "result": "1.17±1.02"}, {"measurement": "Day 28/Day 1 AUC(0-24) ratio", "setting": "[1]; 2000 mg/d", "result": "2.18±0.247"}, {"measurement": "Day 28/Day 1 Cmax±SD ratio", "setting": "[1]; 2000 mg/d", "result": "3.70±4.30"}, {"measurement": "Dose proportionality of exposure (in words)", "setting": "[1]; Cmax and AUC(0-24), days 1 and 28, 500-2000 mg", "result": "generally dose proportional"}, {"measurement": "AUC(0-t)", "setting": "[1]; 500 mg, 500 mg, N=3", "result": 33000, "unit": "ng·h/mL"}, {"measurement": "AUC(0-t)", "setting": "[1]; 1000 mg, 1000 mg, N=3", "result": 70000, "unit": "ng·h/mL"}, {"measurement": "AUC(0-t)", "setting": "[1]; 2000 mg, 2000 mg, N=2", "result": 94000, "unit": "ng·h/mL"}, {"measurement": "Tmax", "setting": "[1]; Day 1, 500-2000 mg cohorts", "result": "2.46 to 6.05", "unit": "h"}, {"measurement": "Tmax", "setting": "[1]; Day 28, 500-2000 mg cohorts", "result": "2.61 to 5.02", "unit": "h"}, {"measurement": "Dose-limiting toxicities (in words)", "setting": "[2]; 500, 1000 and 2000 mg, cycle 1, 10 evaluable patients", "result": "No protocol defined DLTs were observed"}, {"measurement": "Hypophosphatemia, Grade of the grade 3-4 events (CTCAE)", "setting": "[2]; Cohort 1 (500 mg)", "result": 3}, {"measurement": "Fatigue, Grade of the grade 3-4 events (CTCAE)", "setting": "[2]; Cohort 2 (1000 mg)", "result": 3}, {"measurement": "Pulmonary embolism (SAE), Grade (CTCAE)", "setting": "[2]; Cohort 2 (1000 mg)", "result": 3}, {"measurement": "Alanine Transaminase, Grade of the grade 3-4 events (CTCAE)", "setting": "[2]; Cohort 3 (2000 mg)", "result": 3}, {"measurement": "Clostridium entercolitis (SAE), Grade (CTCAE)", "setting": "[2]; Cohort 3 (2000 mg)", "result": 3}, {"measurement": "Fatigue, Grade of the grade 3-4 events (CTCAE)", "setting": "[2]; Cohort 3 (2000 mg)", "result": 3}, {"measurement": "Hepatobiliary disorder (SAE), Grade (CTCAE)", "setting": "[2]; Cohort 3 (2000 mg)", "result": 3}, {"measurement": "Hypophosphatemia, Grade of the grade 3-4 events (CTCAE)", "setting": "[2]; Cohort 3 (2000 mg)", "result": 3}, {"measurement": "Total treatment emergent AEs reported over the course of the study", "setting": "[2]; all cohorts, 17 patients", "result": 184}, {"measurement": "Treatment emergent AEs considered related to SLC-0111", "setting": "[2]; all cohorts, 17 patients", "result": 91}, {"measurement": "SAEs recorded across the entire study group", "setting": "[2]; all cohorts, only hepatobiliary disorder drug related", "result": "Three"}, {"measurement": "Tolerability (in words)", "setting": "[2]; doses of 1000 mg daily or below", "result": "generally well tolerated"}, {"measurement": "Maximum tolerated dose", "setting": "[2]; doses up to 2000 mg daily", "result": "not established"}, {"measurement": "Recommended phase II dose (RP2D)", "setting": "[2]; oral liquid formulation, once daily", "result": 1000, "unit": "mg/day"}, {"measurement": "Objective responses", "setting": "advanced solid tumors; all cohorts", "result": "no objective responses were observed"}, {"measurement": "Stable disease maintained, number of 28-day cycles", "setting": "advanced solid tumors; cohort 1 (500 mg), one patient with sarcoma of spine", "result": 10, "unit": "cycles"}, {"measurement": "Stable disease up to cycle", "setting": "advanced solid tumors; cohort 3 (2000 mg), one patient with colorectal cancer", "result": "≤ 7"}, {"measurement": "Prolonged stable disease (SD), duration", "setting": "advanced solid tumors; observed in 2 patients", "result": "> 24", "unit": "weeks"}]}
